Test results as given in ChEMBL document CHEMBL3994615, “Design, synthesis and antibacterial evaluation of novel pleuromutilin derivatives possessing piperazine linker” (2017).
Values after ≈ are worked out from the molar mass of the structure shown.

Columns and labels:
Type in all cases: functional
Enterococcus faecalis = assay: Antibacterial activity against Enterococcus faecalis ATCC 29212 after overnight incubation by broth dilution method
Method in brief: (§1)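 CLSI broth microdilution MIC. Compounds dissolved in methanol, diluted to working solution in Brain Heart Infusion broth. Organisms recovered in broth 18–24 h at 37 °C, 5% CO2; inoculum from colonies suspended in saline. Test range 0.016–32 (final), incubated 24 h at 37 °C. MIC taken as the lowest concentration inhibiting visible growth. Run in duplicate with drug-free and solvent-blank columns; final methanol 1.25%.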

Staphylococcus aureus [1] = assay: Antibacterial activity against Staphylococcus aureus ATCC 29213 after overnight incubation by broth dilution method
Method in brief: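 CLSI broth microdilution MIC. Compounds dissolved in methanol, diluted to working solution in Mueller-Hinton broth. Strain recovered in broth 18–24 h at 37 °C, 5% CO2; colonies suspended in saline for inoculum. Final test range 0.016–32, plates incubated 24 h at 37 °C. MIC read as the lowest concentration preventing visible growth. Duplicates, with drug-free and solvent-blank columns; final methanol 1.25%.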

Enterococcus faecium = assay: Antibacterial activity against Enterococcus faecium ATCC 35667 after overnight incubation by broth dilution method; method in brief: as §1
Staphylococcus aureus [2] = assay: Antibacterial activity against methicillin-resistant Staphylococcus aureus ATCC 43300 after overnight incubation by broth dilution method
Method in brief: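 CLSI broth dilution MIC in Mueller-Hinton broth. Compounds were dissolved in methanol, diluted in broth, and tested over a two-fold range, with final methanol 1.25% in the top well. Inoculum was colonies in saline after 18–24 h growth at 37 °C in 5% CO2. Plates ran 24 h at 37 °C. MIC was the lowest concentration preventing visible growth. Duplicate wells, drug-free and solvent controls.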

Staphylococcus aureus [3] = assay: Antibacterial activity against methicillin-resistant Staphylococcus aureus ATCC 43300 infected in neutropenic mouse assessed as mouse survival rate at 40 mg/kg, iv administered 1 hr post infection relative to control; conditions: ATCC 43300, iv
Method in brief: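 Female ICR mice (23–25 g) were made neutropenic with cyclophosphamide ip, 150 mg/kg 4 days and 100 mg/kg 1 day before infection. They were infected ip with 0.5 mL of ~10⁷ CFU/mL MRSA, then given compound iv at 40 mg/kg 1 h post-infection, with tiamulin given the same way as comparator. 10 mice per group; survival recorded.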

| SMILES | MIC (Enterococcus faecalis) | MIC (Staphylococcus aureus [1]) | MIC (Enterococcus faecium) | MIC (Staphylococcus aureus [2]) | survival at 40 mg/kg (Staphylococcus aureus [3]) |
| --- | --- | --- | --- | --- | --- |
| C=C[C@]1(C)C[C@@H](OC(=O)CN2CCN(C(=O)CN3CCN(C)CC3)CC2)[C@]2(C)[C@H](C)CC[C@]3(CCC(=O)[C@H]32)[C@@H](C)[C@@H]1O | 2 µg/mL (≈ 3.41 µM) | 0.5 µg/mL (≈ 0.852 µM) | > 32 µg/mL | 0.125 µg/mL (≈ 0.213 µM) | – |
| C=C[C@]1(C)C[C@@H](OC(=O)CSCCN(CC)CC)[C@]2(C)[C@H](C)CC[C@]3(CCC(=O)[C@H]32)[C@@H](C)[C@@H]1O [TIAMULIN] | 2 µg/mL (≈ 4.05 µM) | 0.5 µg/mL (≈ 1.01 µM) | > 32 µg/mL | 0.125 µg/mL (≈ 0.253 µM) | 10% |
| C=C[C@]1(C)C[C@@H](OC(=O)CS[C@@H]2C[C@H]3CC[C@@H](C2)N3C)[C@]2(C)[C@H](C)CC[C@]3(CCC(=O)[C@H]32)[C@@H](C)[C@@H]1O [RETAPAMULIN] | – | 0.0625 µg/mL (≈ 0.121 µM) | > 32 µg/mL | 0.0625 µg/mL (≈ 0.121 µM) | – |
| C=C[C@]1(C)C[C@@H](OC(=O)CN2CCN(C(=O)CN3CCN(c4ccccc4)CC3)CC2)[C@]2(C)[C@H](C)CC[C@]3(CCC(=O)[C@H]32)[C@@H](C)[C@@H]1O | 4 µg/mL (≈ 6.16 µM) | 0.25 µg/mL (≈ 0.385 µM) | > 32 µg/mL | 0.125 µg/mL (≈ 0.193 µM) | – |
| C=C[C@]1(C)C[C@@H](OC(=O)CN2CCN(C(=O)CN3CCN(c4ccccc4O)CC3)CC2)[C@]2(C)[C@H](C)CC[C@]3(CCC(=O)[C@H]32)[C@@H](C)[C@@H]1O | 2 µg/mL (≈ 3.01 µM) | 1 µg/mL (≈ 1.5 µM) | > 32 µg/mL | 0.5 µg/mL (≈ 0.752 µM) | – |
| C=C[C@]1(C)C[C@@H](OC(=O)CN2CCN(C(=O)CN3CCN(c4ccccc4Cl)CC3)CC2)[C@]2(C)[C@H](C)CC[C@]3(CCC(=O)[C@H]32)[C@@H](C)[C@@H]1O | 4 µg/mL (≈ 5.85 µM) | 0.5 µg/mL (≈ 0.732 µM) | > 32 µg/mL | 0.015 µg/mL (≈ 0.022 µM) | – |
| C=C[C@]1(C)C[C@@H](OC(=O)CN2CCN(C(=O)CN3CCN(c4ccccc4C)CC3)CC2)[C@]2(C)[C@H](C)CC[C@]3(CCC(=O)[C@H]32)[C@@H](C)[C@@H]1O | 2 µg/mL (≈ 3.02 µM) | 0.25 µg/mL (≈ 0.377 µM) | > 32 µg/mL | 0.0625 µg/mL (≈ 0.0943 µM) | – |
| C=C[C@]1(C)C[C@@H](OC(=O)CN2CCN(C(=O)CN3CCN(c4ccccc4[N+](=O)[O-])CC3)CC2)[C@]2(C)[C@H](C)CC[C@]3(CCC(=O)[C@H]32)[C@@H](C)[C@@H]1O | 2 µg/mL (≈ 2.88 µM) | 0.0625 µg/mL (≈ 0.0901 µM) | > 32 µg/mL | 0.0625 µg/mL (≈ 0.0901 µM) | – |
| C=C[C@]1(C)C[C@@H](OC(=O)CSC(C)(C)CNC(=O)[C@H](N)C(C)C)[C@]2(C)[C@H](C)CC[C@]3(CCC(=O)[C@H]32)[C@@H](C)[C@@H]1O [VALNEMULIN] | 1 µg/mL (≈ 1.77 µM) | 0.125 µg/mL (≈ 0.221 µM) | > 32 µg/mL | 0.03 µg/mL (≈ 0.0531 µM) | – |
| C=C[C@]1(C)C[C@@H](OC(=O)CO)[C@]2(C)[C@H](C)CC[C@]3(CCC(=O)[C@H]32)[C@@H](C)[C@@H]1O [PLEUROMULIN] | 16 µg/mL (≈ 42.3 µM) | 8 µg/mL (≈ 21.1 µM) | > 32 µg/mL | 2 µg/mL (≈ 5.28 µM) | – |
| C=C[C@]1(C)C[C@@H](OC(=O)CN2CCN(C(=O)CN3CCN(c4ccc(Cl)cc4)CC3)CC2)[C@]2(C)[C@H](C)CC[C@]3(CCC(=O)[C@H]32)[C@@H](C)[C@@H]1O | 2 µg/mL (≈ 2.93 µM) | 0.125 µg/mL (≈ 0.183 µM) | > 32 µg/mL | 0.015 µg/mL (≈ 0.022 µM) | 50% |
| C=C[C@]1(C)C[C@@H](OC(=O)CN2CCNCC2)[C@]2(C)[C@H](C)CC[C@]3(CCC(=O)[C@H]32)[C@@H](C)[C@@H]1O | 8 µg/mL (≈ 17.9 µM) | 2 µg/mL (≈ 4.48 µM) | > 32 µg/mL | 1 µg/mL (≈ 2.24 µM) | – |
| C=C[C@]1(C)C[C@@H](OC(=O)CN2CCN(C(=O)CN3CCN(c4cccc(OC)c4)CC3)CC2)[C@]2(C)[C@H](C)CC[C@]3(CCC(=O)[C@H]32)[C@@H](C)[C@@H]1O | 2 µg/mL (≈ 2.95 µM) | 0.25 µg/mL (≈ 0.368 µM) | > 32 µg/mL | 0.25 µg/mL (≈ 0.368 µM) | – |
| C=C[C@]1(C)C[C@@H](OC(=O)CN2CCN(C(=O)CN3CCN(c4ccc(OC)cc4)CC3)CC2)[C@]2(C)[C@H](C)CC[C@]3(CCC(=O)[C@H]32)[C@@H](C)[C@@H]1O | 2 µg/mL (≈ 2.95 µM) | 0.5 µg/mL (≈ 0.736 µM) | > 32 µg/mL | 0.25 µg/mL (≈ 0.368 µM) | – |
| C=C[C@]1(C)C[C@@H](OC(=O)CN2CCN(C(=O)CN3CCN(c4cccc(O)c4)CC3)CC2)[C@]2(C)[C@H](C)CC[C@]3(CCC(=O)[C@H]32)[C@@H](C)[C@@H]1O | 2 µg/mL (≈ 3.01 µM) | 0.5 µg/mL (≈ 0.752 µM) | > 32 µg/mL | 0.25 µg/mL (≈ 0.376 µM) | – |
| C=C[C@]1(C)C[C@@H](OC(=O)CN2CCN(C(=O)CN3CCN(c4ccc(C)cc4)CC3)CC2)[C@]2(C)[C@H](C)CC[C@]3(CCC(=O)[C@H]32)[C@@H](C)[C@@H]1O | 2 µg/mL (≈ 3.02 µM) | 0.25 µg/mL (≈ 0.377 µM) | > 32 µg/mL | 0.125 µg/mL (≈ 0.189 µM) | – |
| C=C[C@]1(C)C[C@@H](OC(=O)CN2CCN(C(=O)CN3CCN(c4cccc(Cl)c4)CC3)CC2)[C@]2(C)[C@H](C)CC[C@]3(CCC(=O)[C@H]32)[C@@H](C)[C@@H]1O | 2 µg/mL (≈ 2.93 µM) | 0.25 µg/mL (≈ 0.366 µM) | > 32 µg/mL | 0.03 µg/mL (≈ 0.0439 µM) | – |
| C=C[C@]1(C)C[C@@H](OC(=O)CN2CCN(C(=O)CN3CCN(c4ccc(O)cc4)CC3)CC2)[C@]2(C)[C@H](C)CC[C@]3(CCC(=O)[C@H]32)[C@@H](C)[C@@H]1O | 8 µg/mL (≈ 12 µM) | 2 µg/mL (≈ 3.01 µM) | > 32 µg/mL | 1 µg/mL (≈ 1.5 µM) | – |
| C=C[C@]1(C)C[C@@H](OC(=O)CN2CCN(C(=O)CCl)CC2)[C@]2(C)[C@H](C)CC[C@]3(CCC(=O)[C@H]32)[C@@H](C)[C@@H]1O | > 32 µg/mL | > 32 µg/mL | > 32 µg/mL | > 32 µg/mL | – |
| C=C[C@]1(C)C[C@@H](OC(=O)CN2CCN(C(=O)CN3CCN(c4cccc(C)c4)CC3)CC2)[C@]2(C)[C@H](C)CC[C@]3(CCC(=O)[C@H]32)[C@@H](C)[C@@H]1O | 4 µg/mL (≈ 6.03 µM) | 0.5 µg/mL (≈ 0.754 µM) | > 32 µg/mL | 0.25 µg/mL (≈ 0.377 µM) | – |
| C=C[C@]1(C)C[C@@H](OC(=O)CN2CCN(C(=O)CN3CCN(c4ccccc4OC)CC3)CC2)[C@]2(C)[C@H](C)CC[C@]3(CCC(=O)[C@H]32)[C@@H](C)[C@@H]1O | 4 µg/mL (≈ 5.89 µM) | 0.5 µg/mL (≈ 0.736 µM) | > 32 µg/mL | 0.5 µg/mL (≈ 0.736 µM) | – |
| C=C[C@]1(C)C[C@@H](OC(=O)CN2CCN(C(=O)CN3CCN(c4ccc([N+](=O)[O-])cc4)CC3)CC2)[C@]2(C)[C@H](C)CC[C@]3(CCC(=O)[C@H]32)[C@@H](C)[C@@H]1O | 1 µg/mL (≈ 1.44 µM) | 0.125 µg/mL (≈ 0.18 µM) | > 32 µg/mL | 0.015 µg/mL (≈ 0.0216 µM) | – |
| C=C[C@]1(C)C[C@@H](OC(=O)CN2CCN(C(=O)CN3CCN(c4cccc([N+](=O)[O-])c4)CC3)CC2)[C@]2(C)[C@H](C)CC[C@]3(CCC(=O)[C@H]32)[C@@H](C)[C@@H]1O | 2 µg/mL (≈ 2.88 µM) | 0.25 µg/mL (≈ 0.36 µM) | > 32 µg/mL | 0.0625 µg/mL (≈ 0.0901 µM) | – |
